Assay results reported in ChEMBL document CHEMBL1781963, “Discovery of novel hepatoselective HMG-CoA reductase inhibitors for treating hypercholesterolemia: a bench-to-bedside case study on tissue selective drug distribution” (Bioorg Med Chem Lett, 2011).

Tests used:
[1] = tested on: Plasma; experiment: fAUC (0 to infinity) in human plasma at 40 mg administered as single dose; assay type: ADME, cell-free
Procedure, shortened: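 Phase 1 single ascending oral dose in healthy volunteers, with N per dose group. Total plasma Cmax and AUC(0-∞) were measured. Free-drug exposures were derived from these using plasma protein binding (human plasma fu measured at 0.5 μg/mL).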

[2] = molecular target: T1, OATP1A1 (Rattus norvegicus, UniProt P46720); experiment: Drug uptake by rat hepatic OATP1A1 transporters expressed in CHO cells at 10 uM relative to wild type CHO cells; assay type: ADME, cell-based; settings: CHO cells expressing rat OATP1A1, read-out: FC
T1 sequence (P46720 whole entry): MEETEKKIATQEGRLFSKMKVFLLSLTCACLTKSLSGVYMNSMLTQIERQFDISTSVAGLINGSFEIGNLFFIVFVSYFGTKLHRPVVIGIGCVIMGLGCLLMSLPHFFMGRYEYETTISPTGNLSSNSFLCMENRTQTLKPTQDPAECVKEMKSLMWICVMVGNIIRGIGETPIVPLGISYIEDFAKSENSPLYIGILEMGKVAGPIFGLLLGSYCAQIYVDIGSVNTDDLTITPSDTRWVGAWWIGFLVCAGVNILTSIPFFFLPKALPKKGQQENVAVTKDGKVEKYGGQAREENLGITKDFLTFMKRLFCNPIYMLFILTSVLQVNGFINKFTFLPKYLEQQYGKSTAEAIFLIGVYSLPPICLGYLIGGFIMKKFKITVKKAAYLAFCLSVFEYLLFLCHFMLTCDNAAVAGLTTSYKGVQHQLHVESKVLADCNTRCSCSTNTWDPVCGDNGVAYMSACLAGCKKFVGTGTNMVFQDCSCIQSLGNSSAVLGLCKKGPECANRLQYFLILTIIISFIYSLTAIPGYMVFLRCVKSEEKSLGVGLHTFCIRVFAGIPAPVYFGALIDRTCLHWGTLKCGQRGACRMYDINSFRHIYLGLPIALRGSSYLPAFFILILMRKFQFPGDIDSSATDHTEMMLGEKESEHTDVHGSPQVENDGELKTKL
Procedure, shortened: (§1)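 Individual hepatic OATP transporters were over-expressed in CHO or HEK293 cells: rat rOatp1a1, rOatp1a4 and rOatp1b2, and human hOATP1B1, hOATP1B3 and hOATP2B1. Substrate uptake is expressed as fold difference relative to the wild-type parental line. Rosuvastatin/pravastatin served as positive control and midazolam as negative control in each assay.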

[3] = tested on: L6; experiment: Selectivity ratio of IC50 for cholesterol synthesis in rat L6 cells to IC50 for cholesterol synthesis in rat hepatocytes
[4] = tested on: Hepatocyte; experiment: Drug uptake in sandwich-cultured human hepatocytes assessed per mg of protein at 1 uM in presence of rifamycin SV; assay type: ADME, cell-based
Procedure, shortened: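 Rat or human hepatocytes were cultured in sandwich configuration with a Matrigel overlay and compound uptake was measured. Active uptake was assessed by inhibition with the pan-OATP inhibitor rifamycin SV. Rosuvastatin/pravastatin served as positive control and midazolam as negative control.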

[5] = Fraction unbound in rat liver at 1 uM; assay type: ADME, tissue-based
Procedure, shortened: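 Unbound fraction in rat liver tissue, measured at 1 μM drug.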

[6] = molecular target: T2, OATP1A4 (Rattus norvegicus, UniProt O35913); experiment: Drug uptake by rat hepatic OATP1A4 transporters expressed in CHO cells at 10 uM relative to wild type CHO cells; assay type: ADME, cell-based; settings: CHO cells expressing rat OATP1A4, read-out: FC; procedure, shortened: as §1
T2 sequence (O35913 whole entry): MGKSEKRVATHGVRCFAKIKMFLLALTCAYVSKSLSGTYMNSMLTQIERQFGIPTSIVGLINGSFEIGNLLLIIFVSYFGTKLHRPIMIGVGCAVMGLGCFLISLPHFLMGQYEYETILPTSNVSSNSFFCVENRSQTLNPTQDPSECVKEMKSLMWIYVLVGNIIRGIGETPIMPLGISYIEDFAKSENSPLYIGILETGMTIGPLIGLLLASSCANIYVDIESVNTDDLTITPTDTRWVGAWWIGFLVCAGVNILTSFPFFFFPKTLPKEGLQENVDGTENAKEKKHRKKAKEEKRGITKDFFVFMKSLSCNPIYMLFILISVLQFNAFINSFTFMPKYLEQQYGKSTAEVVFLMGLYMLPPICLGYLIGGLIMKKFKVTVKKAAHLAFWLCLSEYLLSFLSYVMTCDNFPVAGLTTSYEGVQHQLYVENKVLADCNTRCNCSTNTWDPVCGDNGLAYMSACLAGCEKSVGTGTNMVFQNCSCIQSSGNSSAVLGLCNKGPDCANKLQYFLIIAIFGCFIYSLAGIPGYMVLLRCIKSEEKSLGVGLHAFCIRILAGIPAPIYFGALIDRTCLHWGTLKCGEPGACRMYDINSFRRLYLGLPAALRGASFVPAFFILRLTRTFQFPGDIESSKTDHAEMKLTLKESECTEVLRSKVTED

[7] = Half life in dog at 1 mg/kg, iv; assay type: ADME, organism-based, Canis lupus familiaris; parameters: dose 1 mg/kg, route intravenous; settings: in vivo
Procedure, shortened: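 Intravenous 1 mg/kg dose in rat or dog. Terminal half-life was derived from plasma concentrations and is reported as the geometric mean of n = 2 animals per group.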

[8] = Terminal half life in human plasma at 40 mg administered as single dose; assay type: ADME, cell-free; settings: read-out: beta t1/2 (converted)
[9] = molecular target: T3, OATP2B1 (Homo sapiens, UniProt O94956); experiment: Drug uptake by human hepatic OATP2B1 transporter expressed in HEK293 cells at 1 uM relative to wild-type HEK293 cells; assay type: ADME, cell-based; settings: HEK293 cells expressing human OATP2B1, read-out: FC; procedure, shortened: as §1
T3 sequence (O94956 whole entry): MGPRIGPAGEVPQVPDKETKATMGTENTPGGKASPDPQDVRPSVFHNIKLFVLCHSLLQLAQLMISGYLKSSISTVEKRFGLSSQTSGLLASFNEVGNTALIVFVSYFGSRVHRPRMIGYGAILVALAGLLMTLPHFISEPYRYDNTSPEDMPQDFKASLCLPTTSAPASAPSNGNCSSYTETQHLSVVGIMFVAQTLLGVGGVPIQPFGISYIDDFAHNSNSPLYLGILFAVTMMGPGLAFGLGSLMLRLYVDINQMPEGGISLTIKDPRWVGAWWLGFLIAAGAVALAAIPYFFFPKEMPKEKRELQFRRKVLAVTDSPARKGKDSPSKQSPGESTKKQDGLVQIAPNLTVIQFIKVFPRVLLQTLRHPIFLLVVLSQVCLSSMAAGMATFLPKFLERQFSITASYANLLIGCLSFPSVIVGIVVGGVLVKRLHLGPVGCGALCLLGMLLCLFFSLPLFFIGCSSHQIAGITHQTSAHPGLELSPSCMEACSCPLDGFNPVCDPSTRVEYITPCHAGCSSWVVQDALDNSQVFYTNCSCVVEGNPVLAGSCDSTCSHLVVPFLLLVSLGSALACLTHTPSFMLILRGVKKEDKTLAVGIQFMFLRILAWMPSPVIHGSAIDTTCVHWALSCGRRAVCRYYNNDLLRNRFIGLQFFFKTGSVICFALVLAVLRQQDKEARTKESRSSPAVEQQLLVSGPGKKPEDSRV

[10] = tested on: Rattus norvegicus; experiment: fCmax in rat at 10 mg/kg, po; assay type: ADME, organism-based; parameters: dose 10 mg/kg, route oral; settings: in vivo
Procedure, shortened: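 Single po dose: rat 10 mg/kg (n = 2), dog 5 mg/kg (n = 1 or 3 animals). Values are geometric means. Cmax is given as free drug concentration using plasma protein binding values, which were determined at 0.5 μg/mL.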

Row | Compound | fAUC [1] [µg·h/mL] | uptake ratio at 10 µM [2] | Ratio IC50 [3] | Drug uptake [4] [%] | fraction unbound at 1 µM [5] | uptake ratio at 10 µM [6] | half-life [7] [h] | half-life [8] [h] | uptake ratio at 1 µM [9] | fCmax [10] [ng/mL]
1 | O=C([O-])C[C@H](O)C[C@H](O)CCn1c(-c2ccc(F)cc2)nc(C(=O)NCc2cccc(F)c2)c1C1CC1.[Na+] | 0.00181 | 4.4 | 4440 | 97 | 0.23 | 7.3 | 0.27 | 3.22 | 7.1 | 2
2 | Cc1ccc(CNC(=O)c2nn(-c3ccc(F)cc3)c(CC[C@@H](O)C[C@@H](O)CC(=O)O)c2C(C)C)cc1 | 0.261 | 4.2 | 810 | 78 | 0.052 | 3 | 0.78 | 8.57 | 2.1 | 1.3
3 | Cc1ncc2n1-c1ccc(Cl)cc1C(c1ccccc1F)=NC2 [MIDAZOLAM] | – | 1.7 | – | – | – | 0.82 | – | – | 0.8 | –
4 | CC[C@H](C)C(=O)O[C@H]1C[C@H](O)C=C2C=C[C@H](C)[C@H](CC[C@@H](O)C[C@@H](O)CC(=O)O)[C@H]21 [PRAVASTATIN] | – | 3.9 | – | – | – | 1.8 | – | – | – | –
5 | CC(C)c1nc(N(C)S(C)(=O)=O)nc(-c2ccc(F)cc2)c1/C=C/[C@@H](O)C[C@@H](O)CC(=O)O [ROSUVASTATIN] | – | 5.3 | 830 | 85 | 0.17 | 17.3 | – | – | 5.5 | –
